Results gathered from unrelated publications.
Each line is one published result; the experiments were not run side by side.
Observed: microbial growth

| SMILES | organism | technique | strain | time | MIC |
| --- | --- | --- | --- | --- | --- |
| O=C(O)Cc1ccccc1Oc1ccc(-c2noc(-c3ccc(O)cc3)n2)cc1 | Clostridioides difficile | broth dilution | – | 48 h | > 50 µg/mL |
| Oc1c(F)cc(-c2nc(-c3ccc(Oc4ccc(C(F)(F)F)cc4)cc3)no2)cc1F | Clostridioides difficile | broth dilution | ATCC43255 | 48 h | 2 to 4 µg/mL |
| CNc1ccc(-c2nc(-c3ccc(Oc4ccccc4)cc3)no2)cc1 | Clostridioides difficile | broth dilution | – | 48 h | 8 µg/mL |
| Cc1ccc(C)n1-c1ccc(-c2nnc(-c3cccc([N+](=O)[O-])c3)[nH]2)cc1 | Saccharomyces cerevisiae | broth dilution | ATCC9763 | – | 31.2 µg/mL |
| CC(CN)c1ccc(Oc2ccc(-c3noc(-c4ccc(O)cc4)n3)cc2)cc1.Cl (racemic) | Clostridioides difficile | broth dilution | – | 48 h | 16 µg/mL |
| Cc1cc(C)n(C(=O)c2ccc(-n3c(C)ccc3C)cc2)n1 | Saccharomyces cerevisiae | broth dilution | ATCC9763 | – | > 500 µg/mL |
| Oc1ccc(-c2nc(-c3ccc(Oc4ccccc4)cc3)no2)cc1 | Clostridioides difficile | broth dilution | – | 48 h | 6 µg/mL |
| C[C@@H]1[C@H](O)[C@@H](C)/C=C/C=C/C=C/C=C/C=C/C=C/C=C/[C@H](O[C@@H]2O[C@H](C)[C@@H](O)[C@H](N)[C@@H]2O)C[C@@H]2O[C@](O)(C[C@@H](O)C[C@@H](O)[C@H](O)CC[C@@H](O)C[C@@H](O)CC(=O)O[C@H]1C)C[C@H](O)[C@H]2C(=O)O | Saccharomyces cerevisiae | – | – | – | 0.5 µg/mL |
| C/C=C/C/C=C/CCC(=O)[C@H]1O[C@H]1C(N)=O | Saccharomyces cerevisiae | – | – | – | 10 to 12 µM |
| Cc1ccc(C)n1-c1ccc(-c2nnc(-c3c(Cl)cccc3Cl)[nH]2)cc1 | Saccharomyces cerevisiae | broth dilution | ATCC9763 | – | 2 µg/mL |
| Oc1ccc(-c2nc(-c3ccc(Oc4ccc(I)cc4)cc3)no2)cc1 | Clostridioides difficile | broth dilution | ATCC43255 | 48 h | 8 to 128 µg/mL |
| Cc1cc(=O)[nH]n1C(=O)c1ccc(-n2c(C)ccc2C)cc1 | Saccharomyces cerevisiae | broth dilution | ATCC9763 | – | 250 µg/mL |
| CC[C@@H]([C@H](C)O)n1ncn(-c2ccc(N3CCN(c4ccc(OC[C@@H]5CO[C@@](Cn6cncn6)(c6ccc(F)cc6F)C5)cc4)CC3)cc2)c1=O | Saccharomyces cerevisiae | – | BY4743 | 72 h | < 0.3 µM |
| O=C(O)COc1ccc(Oc2ccc(-c3noc(-c4ccc(O)cc4)n3)cc2)cc1 | Clostridioides difficile | broth dilution | – | 48 h | 50 µg/mL |
| CC(C)(C)C(=O)C(Oc1ccc(Cl)cc1)n1ccnc1 (centres unmarked) | Saccharomyces cerevisiae | – | – | – | 20 to 25 µM |
| Cc1ccc(C)n1-c1ccc(-c2nnc(S)s2)cc1 | Saccharomyces cerevisiae | broth dilution | ATCC9763 | – | 62.5 µg/mL |
| O=[N+]([O-])c1cc(-c2nc(-c3ccc(Oc4ccc(C(F)(F)F)cc4)cc3)no2)cnc1O | Clostridioides difficile | broth dilution | ATCC43255 | 48 h | 2 to 4 µg/mL |
